Reference: ChEMBL document CHEMBL1146123, “Kinesin spindle protein (KSP) inhibitors. Part 2: the design, synthesis, and characterization of 2,4-diaryl-2,5-dihydropyrrole inhibitors of the mitotic kinesin KSP” (Bioorg Med Chem Lett, 2006)

Columns and labels:
[1] = biological target: T1, Kinesin-like protein KIF11 (Homo sapiens, UniProt P52732); assay: Inhibition of KSP
T1 sequence (P52732 whole entry): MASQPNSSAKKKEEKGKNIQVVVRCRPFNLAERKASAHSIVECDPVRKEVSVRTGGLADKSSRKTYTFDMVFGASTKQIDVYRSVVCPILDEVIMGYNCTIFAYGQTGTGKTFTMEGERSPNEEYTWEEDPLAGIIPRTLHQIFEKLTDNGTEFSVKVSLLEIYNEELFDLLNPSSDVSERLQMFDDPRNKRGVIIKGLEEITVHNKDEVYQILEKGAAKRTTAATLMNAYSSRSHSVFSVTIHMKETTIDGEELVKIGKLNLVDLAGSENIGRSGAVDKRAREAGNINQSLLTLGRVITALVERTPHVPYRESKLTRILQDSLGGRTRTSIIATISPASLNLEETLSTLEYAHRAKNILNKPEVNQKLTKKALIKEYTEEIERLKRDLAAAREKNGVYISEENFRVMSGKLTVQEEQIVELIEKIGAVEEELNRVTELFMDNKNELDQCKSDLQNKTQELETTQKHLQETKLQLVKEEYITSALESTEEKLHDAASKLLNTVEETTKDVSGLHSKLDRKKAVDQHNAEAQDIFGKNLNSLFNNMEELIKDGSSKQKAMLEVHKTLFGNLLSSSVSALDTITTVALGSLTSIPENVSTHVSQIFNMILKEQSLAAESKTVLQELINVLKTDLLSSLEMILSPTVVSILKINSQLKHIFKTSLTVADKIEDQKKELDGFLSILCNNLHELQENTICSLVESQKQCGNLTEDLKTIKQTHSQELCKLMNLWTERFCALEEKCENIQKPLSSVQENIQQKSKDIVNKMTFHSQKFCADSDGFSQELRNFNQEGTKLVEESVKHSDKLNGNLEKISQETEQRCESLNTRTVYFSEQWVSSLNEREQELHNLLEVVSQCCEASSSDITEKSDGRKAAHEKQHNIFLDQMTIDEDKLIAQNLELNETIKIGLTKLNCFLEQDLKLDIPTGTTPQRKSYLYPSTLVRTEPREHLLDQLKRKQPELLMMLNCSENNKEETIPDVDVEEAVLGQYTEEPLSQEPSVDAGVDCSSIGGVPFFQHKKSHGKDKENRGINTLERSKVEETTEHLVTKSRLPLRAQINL

[2] = system: A2780; assay: Mitotic arrest in A2780 cells; format: functional, cell-based; settings: Homo sapiens
How it was run: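 Mitosis-specific nucleolin phosphorylation read-out. Total nucleolin is captured on streptavidin paramagnetic beads carrying biotinylated anti-nucleolin antibody 4E2, and detected by electrochemiluminescence of a Tris-bipyridyl label. Cells were treated for 16 h with a 7-point, half-log dilution series. EC50 is the average of at least two independent determinations.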

[3] = Aqueous solubility at pH 5; format: physicochemical; settings: aqueous solution
[4] = biological target: Voltage-gated inwardly rectifying potassium channel KCNH2 (Homo sapiens, UniProt Q12809); assay: Inhibitory activity against human hERG receptor expressed in HEK cells
[5] = Volume distribution in rat at 1 mg/kg, iv; format: ADME, organism-based; set-up: dose 1 mg/kg, route intravenous; settings: in vivo, read-out: Vdss
How it was run: (§1)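 Single intravenous dose; rats at 1.0 mg/kg (n = 4), dogs at 0.4 mg/kg (n = 4), monkeys at 0.4 mg/kg (n = 3). Plasma clearance (mL/min/kg), steady-state volume of distribution (Vdss, L/kg) and half-life (h) taken from the plasma concentration profile.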

[6] = Half life in rat at 1 mg/kg, iv; format: ADME, organism-based; set-up: dose 1 mg/kg, route intravenous; settings: in vivo; how it was run: as §1
[7] = Plasma clearance in rat at 1 mg/kg, iv; format: ADME, organism-based; set-up: dose 1 mg/kg, route intravenous; how it was run: as §1
[8] = Volume distribution in dog at 0.4 mg/kg, iv; format: ADME, organism-based, Canis lupus familiaris; set-up: dose 0.4 mg/kg, route intravenous; settings: in vivo, read-out: Vdss; how it was run: as §1
[9] = Plasma clearance in monkey at 0.4 mg/kg, iv; format: ADME, organism-based, Macaca mulatta; set-up: dose 0.4 mg/kg, route intravenous; settings: rhesus monkey; how it was run: as §1
[10] = Volume distribution in monkey at 0.4 mg/kg, iv; format: ADME, organism-based, Macaca mulatta; set-up: dose 0.4 mg/kg, route intravenous; settings: rhesus monkey, in vivo, read-out: Vdss; how it was run: as §1
[11] = Half life in dog at 0.4 mg/kg, iv; format: ADME, organism-based, Canis lupus familiaris; set-up: dose 0.4 mg/kg, route intravenous; settings: in vivo; how it was run: as §1
[12] = Plasma clearance in dog at 0.4 mg/kg, iv; format: ADME, organism-based, Canis lupus familiaris; set-up: dose 0.4 mg/kg, route intravenous; how it was run: as §1
[13] = Half life in monkey at 0.4 mg/kg, iv; format: ADME, organism-based, Macaca mulatta; set-up: dose 0.4 mg/kg, route intravenous; settings: rhesus monkey, in vivo; how it was run: as §1

Chain of Voltage-gated inwardly rectifying potassium channel KCNH2 (Q12809 whole entry): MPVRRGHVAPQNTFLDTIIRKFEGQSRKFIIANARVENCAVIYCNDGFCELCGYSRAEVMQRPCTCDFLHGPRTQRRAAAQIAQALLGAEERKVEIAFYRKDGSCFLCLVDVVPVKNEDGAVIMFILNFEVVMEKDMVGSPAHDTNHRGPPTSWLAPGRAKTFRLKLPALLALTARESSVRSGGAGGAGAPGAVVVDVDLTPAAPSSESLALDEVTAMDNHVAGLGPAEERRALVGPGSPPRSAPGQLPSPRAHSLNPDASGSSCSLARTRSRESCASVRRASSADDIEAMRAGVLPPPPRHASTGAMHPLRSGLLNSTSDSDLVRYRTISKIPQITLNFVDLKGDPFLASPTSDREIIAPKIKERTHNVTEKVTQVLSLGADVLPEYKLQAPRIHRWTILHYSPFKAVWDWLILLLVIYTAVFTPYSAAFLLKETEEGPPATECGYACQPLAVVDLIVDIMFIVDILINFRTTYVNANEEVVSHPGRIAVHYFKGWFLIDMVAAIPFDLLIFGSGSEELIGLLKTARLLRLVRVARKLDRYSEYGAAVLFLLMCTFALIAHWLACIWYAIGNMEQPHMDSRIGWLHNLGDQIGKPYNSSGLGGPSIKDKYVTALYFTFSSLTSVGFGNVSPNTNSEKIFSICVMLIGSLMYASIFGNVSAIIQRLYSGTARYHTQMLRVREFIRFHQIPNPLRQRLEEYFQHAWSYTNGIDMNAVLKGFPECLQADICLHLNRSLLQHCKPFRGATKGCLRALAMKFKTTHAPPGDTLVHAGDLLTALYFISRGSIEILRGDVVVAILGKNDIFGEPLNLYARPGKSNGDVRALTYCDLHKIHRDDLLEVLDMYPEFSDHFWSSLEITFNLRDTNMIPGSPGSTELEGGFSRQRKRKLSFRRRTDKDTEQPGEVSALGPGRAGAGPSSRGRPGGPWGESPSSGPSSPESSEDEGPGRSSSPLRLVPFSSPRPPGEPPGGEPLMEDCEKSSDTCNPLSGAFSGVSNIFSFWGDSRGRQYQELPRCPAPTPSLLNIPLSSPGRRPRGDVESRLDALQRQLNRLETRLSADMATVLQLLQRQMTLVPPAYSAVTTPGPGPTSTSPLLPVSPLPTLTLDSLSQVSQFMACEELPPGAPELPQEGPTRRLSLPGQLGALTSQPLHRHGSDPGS

| SMILES | IC50 [1] | EC50 [2] | other results |
| --- | --- | --- | --- |
| CC(C)(C)C(=O)N1CC(c2cc(F)ccc2F)=CC1c1ccccc1 (racemic) | 85 nM |  |  |
| CC(C)(C)[C@H](NC(=O)OCCO)C(=O)N1CC(c2cc(F)ccc2F)=C[C@H]1c1ccccc1 | 7.4 nM | 13 nM |  |
| CN(C(=O)N1CC(c2cc(F)ccc2F)=C[C@H]1c1ccccc1)C1CCNCC1 |  | 6.8 nM | solubility [3]: > 10000 µg/mL |
| CC(=O)N1CC(c2cc(F)ccc2F)=CC1c1ccccc1 (racemic) | 4000 nM |  |  |
| O=C([C@@H](O)C1CC1)N1CC(c2cc(F)ccc2F)=C[C@H]1c1ccccc1 | 11 nM | 20 nM | IC50 [4]: 11000 nM |
| CN(C)C(=O)N1CC(c2cc(F)ccc2F)=C[C@@H]1c1ccccc1 | > 50000 nM |  |  |
| CC(C)(CN)C(=O)N1CC(c2cc(F)ccc2F)=C[C@H]1c1ccccc1 | 5.2 nM | 11 nM |  |
| CC(C)[C@H](N)C(=O)N1CC(c2cc(F)ccc2F)=C[C@H]1c1ccccc1 | 3.6 nM | 12 nM |  |
| CC(=O)N1CCC(N(C)C(=O)N2CC(c3cc(F)ccc3F)=C[C@H]2c2ccccc2)CC1 | 50 nM | 69 nM |  |
| CC(C)[C@@H](N)C(=O)N1CC(c2cc(F)ccc2F)=C[C@H]1c1ccccc1 | 3100 nM |  |  |
| CC(C)(C)C(=O)N1N=C(c2cc(F)ccc2F)CC1c1ccccc1 (racemic) | 113 nM |  |  |
| N[C@H](C(=O)N1CC(c2cc(F)ccc2F)=C[C@H]1c1ccccc1)C1CC1 |  | 8.6 nM | solubility [3]: > 10000 µg/mL; Vd [5]: 4.4 L/kg; half-life [6]: 1.4 h; clearance [7]: 40 mL/min/kg; Vd [8]: 3.8 L/kg; clearance [9]: 21 mL/min/kg; Vd [10]: 7.4 L/kg; half-life [11]: 2.3 h; clearance [12]: 23 mL/min/kg; half-life [13]: 4.5 h |
| CN(CCCN)C(=O)N1CC(c2cc(F)ccc2F)=C[C@H]1c1ccccc1 | 16 nM | 44 nM |  |
| CC(C)(C)[C@H](N)C(=O)N1CC(c2cc(F)ccc2F)=C[C@H]1c1ccccc1 | 2.7 nM | 7.1 nM |  |
